This note sets out measurements from PubChem BioAssay AID504407 (Broad Institute, 2011).

Values without a mark were called inactive.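 The calls were made as follows: active = cytochrome c release activity at 50 µM, scaled between control wells and rounded, of 10% or more; inactive = the rest.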

The experiment in a line: cytochrome c release from parental CHL-1 mitochondria, counter-screen for A1 inhibitor project, biochemical, CHL-1 wild type, cytochrome c ELISA, dry powder (AID 504407). The following applies: CHL-1 isolated mitochondria, at 50 µM, hits give high values. The procedure, abridged:
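test system = CHL-1 wild-type mitochondria | medium = AT buffer, 80 mM KCl | timing = 30 min compound treatment, 30 °C | detection = ELISA absorbance at 450 nm, 540 nm corrected | measure = released cytochrome c in supernatant | controls = DMSO negative, tBid positive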
For orientation: A counterscreen serves to expose hits that act by an unwanted route or on another target.

On to `Cn1c(=O)c([N+](=O)[O-])c(Cl)c2ccccc21`, for which the cytochrome c release activity was 0.1%.
